Test results published in ChEMBL document CHEMBL2046347, “Structure-activity relationships in human Toll-like receptor 2-specific monoacyl lipopeptides” (J Med Chem, 2012).
One block for each compound: values may come before it. The source made the active and inactive calls. The calls are words filed in the database; no cut-off is given here.

Key:
Type in all cases: functional, cell-based
[1] = target: Toll-like receptor 2 (Homo sapiens) (UniProt O60603); experiment: Agonist activity at human TLR2 expressed in HEK293 cells assessed as NFkappaB translocation at 10 uM after 12 hrs by secretory alkaline phosphatase reporter gene assay
[2] = target: Toll-like receptor 2 (Homo sapiens) (UniProt O60603); experiment: Antagonistic activity at human TLR2 expressed in HEK293 cells assessed as inhibition of PAM2CS-induced NFkappaB translocation by secretory alkaline phosphatase reporter gene assay
Procedure, shortened: (§1)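 Reporter HEK293 lines (human or murine TLR2, NF-κB-inducible secreted alkaline phosphatase) plated at ~10⁵ cells/mL. Stimulated with PAM2CS (1 μg/mL) or lipoteichoic acid (1 μg/mL) in the presence of graded test-compound concentrations. Phosphatase activity in supernatant measured spectrophotometrically at 620 nm using a phosphatase-specific chromogen.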

[3] = target: Toll-like receptor 2 (Mus musculus) (UniProt Q9QUN7); experiment: Antagonistic activity at mouse TLR2 expressed in HEK293 cells assessed as inhibition of PAM2CS-induced NFkappaB translocation by secretory alkaline phosphatase reporter gene assay; procedure, shortened: as §1
[4] = target: Toll-like receptor 2 (Homo sapiens) (UniProt O60603); experiment: Antagonistic activity at human TLR2 expressed in HEK293 cells assessed as inhibition of lipoteichoic acid-induced NFkappaB translocation by secretory alkaline phosphatase reporter gene assay; procedure, shortened: as §1
[5] = target: Toll-like receptor 2 (Mus musculus) (UniProt Q9QUN7); experiment: Antagonistic activity at mouse TLR2 expressed in HEK293 cells assessed as inhibition of lipoteichoic acid-induced NFkappaB translocation by secretory alkaline phosphatase reporter gene assay; procedure, shortened: as §1
[6] = target: Toll-like receptor 2 (Mus musculus) (UniProt Q9QUN7); experiment: Agonist activity at mouse TLR2 expressed in HEK293 cells assessed as NFkappaB translocation after 12 hrs by secretory alkaline phosphatase reporter gene assay
Procedure, shortened: (§2)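 HEK293 cells stably carrying human or murine TLR2 plus an NF-κB-driven secreted alkaline phosphatase reporter, kept in selection medium with zeocin and normocin. Seeded at ~10⁵ cells/mL and grown to confluency, then exposed to serially diluted compounds for 12 h. Secreted phosphatase in supernatant read colorimetrically at 620 nm with an alkaline phosphatase-specific chromogen in detection medium.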

[7] = target: Toll-like receptor 2 (Homo sapiens) (UniProt O60603); experiment: Agonist activity at human TLR2 expressed in HEK293 cells assessed as NFkappaB translocation after 12 hrs by secretory alkaline phosphatase reporter gene assay; procedure, shortened: as §2

Chain of Toll-like receptor 2 (Homo sapiens) (O60603 whole entry): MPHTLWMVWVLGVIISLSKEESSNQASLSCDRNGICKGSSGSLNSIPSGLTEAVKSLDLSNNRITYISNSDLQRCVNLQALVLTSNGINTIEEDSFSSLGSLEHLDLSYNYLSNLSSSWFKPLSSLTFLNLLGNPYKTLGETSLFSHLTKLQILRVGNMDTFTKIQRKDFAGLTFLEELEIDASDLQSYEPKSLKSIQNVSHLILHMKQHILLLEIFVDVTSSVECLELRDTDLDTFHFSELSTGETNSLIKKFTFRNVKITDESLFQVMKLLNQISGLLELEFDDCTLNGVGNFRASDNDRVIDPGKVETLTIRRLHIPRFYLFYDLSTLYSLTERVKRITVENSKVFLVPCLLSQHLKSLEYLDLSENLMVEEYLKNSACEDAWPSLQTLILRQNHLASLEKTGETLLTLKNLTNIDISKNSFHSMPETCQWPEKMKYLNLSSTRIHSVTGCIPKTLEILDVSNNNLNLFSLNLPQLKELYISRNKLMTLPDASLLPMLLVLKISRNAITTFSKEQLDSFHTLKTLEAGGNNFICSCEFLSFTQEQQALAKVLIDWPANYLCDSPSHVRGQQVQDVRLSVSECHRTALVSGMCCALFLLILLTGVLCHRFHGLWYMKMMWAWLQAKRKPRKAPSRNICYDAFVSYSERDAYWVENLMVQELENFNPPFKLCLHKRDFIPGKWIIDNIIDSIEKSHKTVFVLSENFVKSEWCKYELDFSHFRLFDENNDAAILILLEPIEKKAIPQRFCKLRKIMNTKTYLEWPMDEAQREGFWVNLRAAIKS
Chain of Toll-like receptor 2 (Mus musculus) (Q9QUN7 whole entry): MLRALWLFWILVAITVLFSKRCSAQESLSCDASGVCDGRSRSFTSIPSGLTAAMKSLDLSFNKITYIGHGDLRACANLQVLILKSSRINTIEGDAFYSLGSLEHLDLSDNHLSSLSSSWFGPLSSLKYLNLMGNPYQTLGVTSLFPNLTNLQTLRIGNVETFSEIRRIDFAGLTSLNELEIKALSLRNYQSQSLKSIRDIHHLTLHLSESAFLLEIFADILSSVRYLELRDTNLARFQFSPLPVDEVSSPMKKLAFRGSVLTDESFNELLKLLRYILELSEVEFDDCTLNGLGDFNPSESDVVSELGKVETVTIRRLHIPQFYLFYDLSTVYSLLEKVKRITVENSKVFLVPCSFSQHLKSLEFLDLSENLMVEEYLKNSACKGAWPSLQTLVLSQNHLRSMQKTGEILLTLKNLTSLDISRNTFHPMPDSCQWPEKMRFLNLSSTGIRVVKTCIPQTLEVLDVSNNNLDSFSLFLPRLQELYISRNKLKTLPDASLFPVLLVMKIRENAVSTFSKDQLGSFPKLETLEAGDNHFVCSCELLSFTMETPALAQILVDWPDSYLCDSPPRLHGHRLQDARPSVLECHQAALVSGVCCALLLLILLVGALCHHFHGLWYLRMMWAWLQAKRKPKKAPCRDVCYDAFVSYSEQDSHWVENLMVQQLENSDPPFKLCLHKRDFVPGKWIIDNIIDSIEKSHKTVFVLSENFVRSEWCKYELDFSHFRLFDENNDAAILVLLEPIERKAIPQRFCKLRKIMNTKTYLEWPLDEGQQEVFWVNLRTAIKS

Activity [1]: inactive
Structure (SMILES): CCCCCCCCCCCCCCCCN[C@@H](CSCCOC(=O)CCCCCCCCCCCCCCC)C(=O)N[C@@H](CO)C(=O)OC

Activity [1]: inactive
inhibition [2]: inactive
inhibition [3]: inactive
inhibition [4]: inactive
inhibition [5]: inactive
Structure (SMILES): CCCCCCCCCCCC(=O)OCCSC[C@H](N)C(=O)N[C@@H](CO)C(=O)OC

Activity [1]: inactive
inhibition [2]: inactive
inhibition [3]: inactive
inhibition [4]: inactive
inhibition [5]: inactive
Structure (SMILES): COC(=O)[C@H](CO)NC(=O)[C@@H](N)CSCCOC(=O)c1cccc(-c2ccccc2)c1

Activity [1]: inactive
inhibition [2]: inactive
inhibition [3]: inactive
inhibition [4]: inactive
inhibition [5]: inactive
Structure (SMILES): COC(=O)[C@H](CO)NC(=O)[C@@H](N)CSCCOC(=O)c1ccc(-c2ccc(-c3ccccc3)cc2)cc1

Activity [6]: inactive
Structure (SMILES): CCCCCCCCCCCCCCCC(=O)OCCSC[C@H](NC(C)=O)C(=O)N[C@@H](CO)C(=O)OC

Activity [1]: inactive
Structure (SMILES): CCCCCCCCCCCCCCCC(=O)OCCSC[C@H](NCC)C(=O)N[C@@H](CO)C(=O)OC

Activity [1]: inactive
inhibition [2]: inactive
inhibition [3]: inactive
inhibition [4]: inactive
inhibition [5]: inactive
Structure (SMILES): CCCCCCCC(=O)OCCSC[C@H](N)C(=O)N[C@@H](CO)C(=O)OC

Activity [6]: inactive
Structure (SMILES): CCCCCCCCCCCCCCCC(=O)OCCSC[C@H](NC(=O)CCCCCCC)C(=O)N[C@@H](CO)C(=O)OC

Activity [7]: inactive
Structure (SMILES): CCCCCCCCCCCCCCCC(=O)OCCSC[C@H](NS(=O)(=O)C(F)(F)F)C(=O)N[C@@H](CO)C(=O)OC

Activity [6]: inactive
Structure (SMILES): CCCCCCCCCCCCCCCC(=O)OCCSC[C@H](N)C(=O)N[C@@H](CO)C(=O)OC

Activity [1]: inactive
inhibition [2]: inactive
inhibition [3]: inactive
inhibition [4]: inactive
inhibition [5]: inactive
Structure (SMILES): CCCC(=O)OCCSC[C@H](N)C(=O)N[C@@H](CO)C(=O)OC

Activity [7]: Active
Structure (SMILES): CCCCCCCCCCCCCCCC(=O)OCCSC[C@H](N)C(=O)N[C@@H](COC(C)=O)C(=O)OC

Further lines, the compound ahead of its results:

Structure (SMILES): CCCCCCCCCCCCCCCC(=O)N[C@@H](CSCCOC(=O)CCCCCCCCCCCCCCC)C(=O)N[C@@H](CO)C(=O)OC
Activity [1]: inactive

Structure (SMILES): COC(=O)[C@H](CO)NC(=O)[C@@H](N)CSCCOC(=O)c1ccc(-c2ccccc2)cc1
Activity [1]: inactive
inhibition [2]: inactive
inhibition [3]: inactive
inhibition [4]: inactive
inhibition [5]: inactive

Structure (SMILES): CCCCCCCCCCCCCCCC(=O)OCCSC[C@H](NS(C)(=O)=O)C(=O)N[C@@H](CO)C(=O)OC
Activity [7]: inactive

Structure (SMILES): CCCCCCCCCCCCCCCC(=O)OCCSC[C@H](NC(=O)CCC)C(=O)N[C@@H](CO)C(=O)OC
Activity [6]: inactive

Structure (SMILES): CCCCCCCCCCCCCCNCC(=O)OCCSC[C@H](N)C(=O)N[C@@H](CO)C(=O)OC
Activity [1]: inactive

Structure (SMILES): CCCCCCCCCCCCCCCC(=O)OCCSC[C@H](NCCCCCCCC)C(=O)N[C@@H](CO)C(=O)OC
Activity [1]: inactive

Structure (SMILES): CCCCCCCCCCCCCCCC(=O)OCCSC[C@H](NC(=O)C(Cl)(Cl)Cl)C(=O)N[C@@H](CO)C(=O)OC
Activity [7]: inactive

Structure (SMILES): CCCCCCCCCCCCCCCCCC(=O)OCCSC[C@H](N)C(=O)N[C@@H](CO)C(=O)OC
Activity [6]: inactive

Structure (SMILES): CCCCCCCCCCCCCCCC(=O)OCCSC[C@H](NS(=O)(=O)c1ccc(C)cc1)C(=O)N[C@@H](CO)C(=O)OC
Activity [7]: inactive

Structure (SMILES): CCCCCCCCCCCCCCN(CCCCCCCCCCCCCC)CC(=O)OCCSC[C@H](N)C(=O)N[C@@H](CO)C(=O)OC
Activity [1]: inactive
